Test results taken from ChEMBL document CHEMBL1177667, “Novel anti-viability ceramide analogs: design, synthesis, and structure-activity relationship studies of substituted (S)-2-(benzylideneamino)-3-hydroxy-N-tetradecylpropanamides” (Bioorg Med Chem, 2010).

Legend:
HEK293 = test: Cytotoxicity against HEK293 cells assessed as reduction in cell viability; format: cell-based; conditions: Homo sapiens
Method in brief: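 MTT viability assay on non-tumorigenic human kidney cells, run by the same protocol as the breast cancer line. Cells were seeded at […] per well in phenol-free DMEM with 5% FBS and left to adhere overnight. Compounds were given at 0.1–100 µM for 24 h, then MTT (5 mg/mL) for 4 h. Cells were lysed in 20% SDS/50% DMF and read at 550 nm (reference 630 nm). Mean ±SE of four independent experiments.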

[1] = Cytotoxicity against human MCF-7TN-R cells assessed as reduction in cell viability after 24 hrs by MTT assay; format: functional, cell-based

SMILES	IC50 (HEK293)	IC50 [1]
CCCCCCCCCCCCCCNC(=O)[C@H](CO)/N=C/c1cccc(O)c1	77.5 µM	32.6 µM
CCCCCCCCCCCCCCNC(=O)[C@H](CO)/N=C/c1ccccc1O	80.8 µM	19 µM
CCCCCCCCCCCCCCNC(=O)[C@H](CO)NCc1ccccc1[N+](=O)[O-]		29.4 µM
CCCCCCCCCCCCCCNC(=O)[C@H](CO)NCc1ccccc1Cl		43.7 µM
CCCCCCCCCCCCCCNC(=O)[C@H](CO)/N=C/c1ccc(O)cc1	71.7 µM	19.3 µM
CCCCCCCCCCCCCCNC(=O)[C@H](CO)/N=C/c1ccccc1Cl	94.9 µM	10.3 µM
CCCCCCCCCCCCCCNC(=O)[C@H](CO)/N=C/c1ccc(OC)cc1	81.7 µM	28.1 µM
CCCCCCCCCCCCCCNC(=O)[C@H](CO)/N=C/c1ccccc1OC	79.2 µM	12.5 µM
CCCCCCCCCCCCCCNC(=O)[C@H](CO)NCc1ccccc1OC		100 µM
CCCCCCCCCCCCCCNC(=O)[C@H](CO)NCc1ccccc1O		75.3 µM
CCCCCCCCCCCCCCNC(=O)[C@H](CO)/N=C/c1ccc([N+](=O)[O-])cc1	49.5 µM	216 µM
CCCCCCCCCCCCCCNC(=O)[C@H](CO)/N=C/c1cccc([N+](=O)[O-])c1	82.7 µM	104 µM
CCCCCCCCCCCCCCNC(=O)[C@H](CO)/N=C/c1cccc(C)c1	51.1 µM	82.9 µM
CCCCCCCCCCCCCCNC(=O)[C@H](CO)/N=C/c1ccccc1C	81.1 µM	87.7 µM
CCCCCCCCCCCCCCNC(=O)[C@H](CO)/N=C/c1ccc(C)cc1	47.3 µM	102 µM
CCCCCCCCCCCCCCNC(=O)[C@H](CO)/N=C/c1ccc(Cl)cc1	77.7 µM	27.5 µM
CCCCCCCCCCCCCCNC(=O)[C@H](CO)/N=C/c1cccc(Cl)c1	77 µM	24.1 µM
CCCCCCCCCCCCCCNC(=O)[C@H](CO)/N=C/c1cccc(OC)c1	77.3 µM	31.2 µM
CCCCCCCCCCCCCCNC(=O)[C@H](CO)/N=C/c1ccccc1[N+](=O)[O-]	82.6 µM	21.7 µM
CCCCCCCCCCCCC/C=C/[C@@H](O)[C@H](CO)NC(=O)CCCCCCC		8.59 µM
CCCCCCCCCCCCCCNC(=O)[C@H](CO)/N=C/c1ccccc1		7.67 µM
